This is an account of results in ChEMBL document CHEMBL1157774, “Investigations of fungal secondary metabolites with potential anticancer activity” (J Nat Prod, 2010).

Activity calls are given as the source filed them. The calls are words filed in the database; no cut-off is given here. Where only a bound is given, the exact number is not on record here.

In one assay the test system is Hs 683. The experiment in a line: Growth inhibition of apoptosis-sensitive human Hs 683 cells after 72 hrs by MTT assay. The note with it: Hs 683, 72 h. It is filed as functional, cell-based. In a few lines:
(§1)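 Cells seeded at 10 000 to 40 000 cells/mL, depending on line, and plated 24 h before treatment. Cultured 72 h with or without (control) compound. Viable cells measured by MTT reduction to formazan, absorbance at 570 nm (reference 630 nm). IC50 reported as mean ± SEM. Media carried 4 mM glutamine, gentamicin and penicillin-streptomycin. B16F10 grown in RPMI with 10% heat-inactivated FCS.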

A short description of assay [1]: Growth inhibition of apoptosis-resistant human U373 cells after 72 hrs by MTT assay. Particulars: U373 MG. It is filed as functional, cell-based, U-373MG ATCC. In outline:
as §1
(In general: Tetrazolium dyes change colour on reduction, which living cells bring about.)

Assay [2] deals with B16-F10. The experiment in a line: Growth inhibition of apoptosis-sensitive mouse B16F10 cells after 72 hrs by MTT assay. Particulars: B16-F10, 72 h. It is filed as functional, cell-based. In outline: as §1
Assay [3] in a line: Growth inhibition of apoptosis-resistant human OE21 cells after 72 hrs by MTT assay. The assay is classed as functional, cell-based. The note with it: OE21, 72 h. In outline: as §1
Another assay concerns A549. The assay is described as follows: Growth inhibition of apoptosis-resistant human A549 cells after 72 hrs by MTT assay. The note with it: A549, 72 h. It is filed as functional, cell-based. In a few lines:
as §1

For the next assay, the system named is SK-MEL-28. The assay is described as follows: Growth inhibition of apoptosis-resistant human SK-MEL-28 cells after 72 hrs by MTT assay. Particulars: SK-MEL-28, 72 h. It is filed as functional, cell-based. In outline: as §1
The test system of assay [4] is B16-F10. The experiment in a line: Cytostatic effect against apoptosis-sensitive mouse B16F10 cells assessed as impairment of cell population development at 20 uM by quantitative video microscopy.
Assay [5] relates to B16-F10. The assay is described as follows: Cytostatic effect against apoptosis-sensitive mouse B16F10 cells assessed as impairment of cell population development at 20 uM by quantitative video microscopy. The assay is classed as functional, cell-based. In outline: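 Computer-assisted phase-contrast microscopy (quantitative videomicroscopy) of B16F10 cells in RPMI with 10% heat-inactivated FCS, monitored 72 h without (control) or with compound. Time-lapse image sequences built into movies. Growth level taken as ratio of cell counts in first versus last frames. Cells counted in 1 mm2 fields at G×20, triplicate conditions, five fields each (15 fields per condition), mean ± SEM.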

What is called IC50 is the concentration needed to halve the response being measured. A lower IC50 goes with greater potency. Consider `C/C=C/C=C/C(=O)[C@@H]1[C@@H]([C@]2(C)OC(=O)C(C)=C2O)C2\C(=C(O)/C=C/C=C/C)C(=O)[C@]1(C)C(=O)[C@@]2(C)O` [BISLONGIQUINOLIDE], for which the IC50 in the assay with Hs 683 was determined as 22 µM; in assay [1], 4 µM; in the assay with B16-F10 [2], 3 µM; in assay [3], 9 µM; in the assay with A549, 11 µM; in the assay with SK-MEL-28, 8 µM.
With `C/C=C/C=C/C(=O)C1=C(O)[C@@]2(C)C3C(C(=O)CC/C=C/C)=C(O)[C@@]4(C)C1[C@]1(C)O[C@@]4(O)[C@@]3(C)O[C@@]12O` [DIHYDROTRICHODIMEROL], the IC50 with Hs 683 worked out at 34 µM; in assay [1] it was 25 µM; with B16-F10 [2] it was 3 µM; in assay [3], 28 µM; in the assay on A549, 33 µM; with SK-MEL-28 it was 33 µM. For the same compound, the inhibition entry with B16-F10 [4] is “Active”.
With `O[C@H]1[C@H]2c3cc4c(cc3CN3CCC(=C[C@@H]1O)[C@H]23)OCO4` [LYCORINE], the IC50 (in the assay with Hs 683; in assay [1]; in the assay on B16-F10 [2]; in assay [3]; in the assay on A549; in the assay on SK-MEL-28) was 2 µM throughout. In addition, the inhibition result with B16-F10 [5] is “Active”.
For the compound `O=C1N[C@@H]2C(=C[C@H](O)[C@@H](O)[C@H]2O)c2cc3c(c(O)c21)OCO3` [NARCICLASINE], the IC50 (with Hs 683; in assay [1]; in the assay on B16-F10 [2]; in assay [3]; in the assay on A549; in the assay with SK-MEL-28) was 0.05 µM each time.
For `C[C@@H]1[C@@]2(C)CC[C@@H]3[C@H]2CC[C@@]1(C)O[C@@]3(C)O` [SEIRICARDINE B], the IC50 (with Hs 683; in assay [1]; in the assay on B16-F10 [2]; in assay [3]; with A549; in the assay on SK-MEL-28) was greater than 100 µM in each case.
Regarding `C[C@@H]1[C@@]2(C)CC[C@@H]3[C@H]2CC[C@@]1(C)O[C@]3(C)O` [SEIRICARDINE C], the IC50 (in the assay on Hs 683; in assay [1]; with B16-F10 [2]; in assay [3]; in the assay with A549; in the assay on SK-MEL-28) was greater than 100 µM throughout.
